Test results reported in ChEMBL document CHEMBL1146117, “Inhibitors of human mitotic kinesin Eg5: characterization of the 4-phenyl-tetrahydroisoquinoline lead series” (Bioorg Med Chem Lett, 2006).

What was measured:
[1] = target: T1, Kinesin-like protein KIF11 (Homo sapiens, UniProt P52732); assay: Inhibition of Eg5 by ATPase assay; assay type: functional
T1 sequence (P52732 whole entry): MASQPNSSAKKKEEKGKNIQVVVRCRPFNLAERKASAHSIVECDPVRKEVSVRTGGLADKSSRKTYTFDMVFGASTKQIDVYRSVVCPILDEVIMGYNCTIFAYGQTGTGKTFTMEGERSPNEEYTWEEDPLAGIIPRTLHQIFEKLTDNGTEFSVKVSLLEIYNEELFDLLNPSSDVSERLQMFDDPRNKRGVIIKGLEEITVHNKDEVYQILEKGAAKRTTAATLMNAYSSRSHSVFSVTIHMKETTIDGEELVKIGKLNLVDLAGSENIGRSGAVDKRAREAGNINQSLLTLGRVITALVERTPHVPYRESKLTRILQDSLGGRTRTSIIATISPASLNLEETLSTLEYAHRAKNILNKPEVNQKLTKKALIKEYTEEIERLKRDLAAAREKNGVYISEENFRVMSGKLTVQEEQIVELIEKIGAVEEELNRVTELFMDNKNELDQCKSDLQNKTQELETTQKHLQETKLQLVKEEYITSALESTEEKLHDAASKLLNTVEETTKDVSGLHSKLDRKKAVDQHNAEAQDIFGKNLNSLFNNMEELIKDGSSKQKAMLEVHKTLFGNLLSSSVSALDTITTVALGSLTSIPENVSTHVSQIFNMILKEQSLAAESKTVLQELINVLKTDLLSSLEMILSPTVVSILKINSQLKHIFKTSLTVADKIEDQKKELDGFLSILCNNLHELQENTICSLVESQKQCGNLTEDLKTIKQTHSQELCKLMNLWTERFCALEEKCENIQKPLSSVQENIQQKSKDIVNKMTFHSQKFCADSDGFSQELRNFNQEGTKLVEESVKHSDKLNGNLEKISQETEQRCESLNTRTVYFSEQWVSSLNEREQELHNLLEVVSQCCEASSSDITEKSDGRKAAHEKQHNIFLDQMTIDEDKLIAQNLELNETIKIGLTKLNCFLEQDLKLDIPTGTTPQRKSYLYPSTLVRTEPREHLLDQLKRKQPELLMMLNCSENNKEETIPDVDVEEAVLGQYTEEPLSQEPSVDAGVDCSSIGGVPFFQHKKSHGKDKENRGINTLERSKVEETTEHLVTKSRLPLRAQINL
Method in brief: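 Eg5 motor-domain protein ATPase activity read with a Kinase-Glo luminescent ATP kit. IC50 taken from dose–response curves of triplicate data points. Values are means ± SD of three independent experiments.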

A2780 [2] = assay: Antiproliferative activity against human A2780 cells; assay type: functional, cell-based
Method in brief: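 A2780 ovarian carcinoma cells were exposed to compound for 72 h. IC50 derived from dose–response curves of triplicate data points, reported as the mean ± SD of three independent experiments.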

A2780 [3] = assay: Cell cycle arrest in A2780 cells by accumulation at G2/M phase at 0.328 uM; assay type: functional, Homo sapiens
Method in brief: (§1)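 A2780 cells were treated for 17 h at 0.257 or 0.328 µM, with nocodazole 0.1 µM as positive control and DMSO 0.08% as negative control. Cell-cycle profile (% G1, S, G2+M) and mitotic index (% cells in M phase) were quantified by flow cytometry.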

A2780 [4] = assay: Antiproliferative activity against human A2780S cells; assay type: functional, cell-based
Method in brief: (§2)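 Each tumour cell line in the panel was exposed to compound for 72 h, and IC50 was determined after that exposure.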

A2780 [5] = assay: Cell cycle arrest in A2780 cells by accumulation at G1 phase at 0.257 uM; assay type: functional, Homo sapiens; method in brief: as §1
MDA-MB-231 = assay: Antiproliferative activity against human MDA-MB-231 cells; assay type: functional, cell-based; method in brief: as §2
NCI-H446 = assay: Antiproliferative activity against human NCI-H446 cells; assay type: functional, cell-based; method in brief: as §2
A2780 [6] = assay: Cell cycle arrest in A2780 cells by accumulation at S phase at 0.328 uM; assay type: functional, Homo sapiens; method in brief: as §1
P388 = assay: Antiproliferative activity against mouse P388 cells; assay type: functional, cell-based; method in brief: as §2
HCT-116 = assay: Antiproliferative activity against human HCT116 cells; assay type: functional, cell-based; method in brief: as §2
A2780 [7] = assay: Cell cycle arrest in A2780 cells by accumulation at G2/M phase at 0.257 uM; assay type: functional, Homo sapiens; method in brief: as §1
A2780 [8] = assay: Mitotic index in A2780 cells at M phase at 0.257 uM; assay type: functional, Homo sapiens; method in brief: as §1
SW-620 = assay: Antiproliferative activity against human SW620 cells; assay type: functional, cell-based; method in brief: as §2
A2780 [9] = assay: Cell cycle arrest in A2780 cells by accumulation at G1 phase at 0.328 uM; assay type: functional, Homo sapiens; method in brief: as §1
LNCaP = assay: Antiproliferative activity against human LNCaP cells; assay type: functional, cell-based; method in brief: as §2
M109 = assay: Antiproliferative activity against mouse M109 cells; assay type: functional, cell-based; method in brief: as §2
A2780 [10] = assay: Cell cycle arrest in A2780 cells by accumulation at S phase at 0.257 uM; assay type: functional, Homo sapiens; method in brief: as §1
SHP77 = assay: Antiproliferative activity against human SHP77 cells; assay type: functional, cell-based; method in brief: as §2
MDA-MB-468 = assay: Antiproliferative activity against human MDA-MB-468 cells; assay type: functional, cell-based; method in brief: as §2
DU-145 = assay: Antiproliferative activity against human Du145 cells; assay type: functional, cell-based; method in brief: as §2
A2780 [11] = assay: Mitotic index in A2780 cells at M phase at 0.328 uM; assay type: functional, Homo sapiens; method in brief: as §1
PC-3 = assay: Antiproliferative activity against human PC3 cells; assay type: functional, cell-based; method in brief: as §2
A2780 [12] = assay: Antiproliferative activity against human A2780-TAXR cells; assay type: functional, cell-based; method in brief: as §2
CCRF-CEM = assay: Antiproliferative activity against human CCRF-CEM cells; assay type: functional, cell-based; method in brief: as §2

CN(C)C(=O)N1Cc2c(ccc(Cl)c2Cl)C(c2cccc(O)c2)C1 (stereo not given)
IC50 [1]: 1270 nM
IC50 (A2780 [2]): 3440 nM

CN(C)C(=O)N1Cc2c(ccc3c2OCC3)C(c2cccc(O)c2)C1 (stereo not given)
IC50 [1]: 639 nM
IC50 (A2780 [2]): 235 nM

Cc1ccc2c(c1C)CNCC2c1ccccc1 (stereo not given)
IC50 [1]: 8330 nM
IC50 (A2780 [2]): 9040 nM

CN(C)C(=O)N1Cc2cc(F)ccc2C(c2cccc(O)c2)C1 (stereo not given)
IC50 [1]: > 25000 nM

Cc1ccc2c(c1C)CN(CCCN(C)C)CC2c1ccccc1 (stereo not given)
IC50 [1]: 8880 nM
IC50 (A2780 [2]): 3240 nM

COc1cccc2c1CN(C(=O)N(C)C)CC2c1cccc(O)c1 (stereo not given)
IC50 [1]: 1780 nM
IC50 (A2780 [2]): 332 nM

COC(=O)N1Cc2c(ccc(C)c2C)C(c2ccccc2)C1 (stereo not given)
IC50 [1]: 14400 nM

Cc1ccc2c(c1C)CN(C(=O)N(C)C)CC2c1cccc(C(F)(F)F)c1 (stereo not given)
IC50 [1]: 13200 nM

CNC(=O)N1Cc2c(ccc(C)c2C)C(c2ccccc2)C1 (stereo not given)
IC50 [1]: > 25000 nM

CCc1cccc2c1CN(C(=O)N(C)C)CC2c1cccc(O)c1 (stereo not given)
IC50 [1]: 344 nM
IC50 (A2780 [2]): 186 nM

Cc1ccc2c(c1C)CN(C(=O)N1CCOCC1)CC2c1ccccc1 (stereo not given)
IC50 [1]: 22300 nM

Cc1ccc2c(c1C)CN(CCCCN(C)C)CC2c1ccccc1 (stereo not given)
IC50 [1]: 5360 nM
IC50 (A2780 [2]): 1860 nM

CCOC(=O)N1Cc2c(ccc(C)c2C)C(c2ccccc2)C1 (stereo not given)
IC50 [1]: > 25000 nM

Cc1ccc2c(c1C)CN(C(=O)N(C)C)C[C@@H]2c1cccc(O)c1
Activity (A2780 [3]): 84%
IC50 (A2780 [4]): 267 nM
Activity (A2780 [5]): 9.1%
IC50 (MDA-MB-231): 480 nM
IC50 (NCI-H446): 360 nM
IC50 (A2780 [2]): 234 nM
Activity (A2780 [6]): 5.9%
IC50 (P388): 460 nM
IC50 (HCT-116): 259 nM
Activity (A2780 [7]): 73.2%
Activity (A2780 [8]): 39.3%
IC50 (SW-620): 466 nM
Activity (A2780 [9]): 3.1%
IC50 (LNCaP): 807 nM
IC50 (M109): 259 nM
Activity (A2780 [10]): 11.8%
IC50 (SHP77): 261 nM
IC50 (MDA-MB-468): 350 nM
IC50 (DU-145): 484 nM
Activity (A2780 [11]): 52.2%
IC50 (PC-3): 223 nM
IC50 (A2780 [12]): 215 nM
IC50 (CCRF-CEM): 282 nM

CN(C)C(=O)N1Cc2cc(Br)ccc2C(c2cccc(O)c2)C1 (stereo not given)
IC50 [1]: 808 nM
IC50 (A2780 [2]): 879 nM

Cc1ccc2c(c1C)CN(C(=O)N(C)C)CC2c1ccccc1 (stereo not given)
IC50 [1]: 2750 nM
IC50 (A2780 [2]): 1200 nM

Cc1ccc2c(c1C)CN(C(N)=O)CC2c1ccccc1 (stereo not given)
IC50 [1]: > 25000 nM

Cc1ccc2c(c1C)CN(CCn1cccc1)CC2c1ccccc1 (stereo not given)
IC50 [1]: > 25000 nM

COc1ccc2c(c1)CN(C(=O)N(C)C)CC2c1cccc(O)c1 (stereo not given)
IC50 [1]: 617 nM
IC50 (A2780 [2]): 402 nM

CN(C)C(=O)N1Cc2c(F)cccc2C(c2cccc(O)c2)C1 (stereo not given)
IC50 [1]: > 25000 nM

CN(C)C(=O)N1Cc2c(Br)cccc2C(c2cccc(O)c2)C1 (stereo not given)
IC50 [1]: > 25000 nM

CN(C)C(=O)N1Cc2cc(I)ccc2C(c2cccc(O)c2)C1 (stereo not given)
IC50 [1]: 317 nM
IC50 (A2780 [2]): 363 nM
